Experimental data published in ChEMBL document CHEMBL4196247, “Coumarinolignoids and Taraxerane Triterpenoids from Sapium discolor and Their Inhibitory Potential on Microglial Nitric Oxide Production” (J Nat Prod, 2018).
pIC50: −log10 of the molar value.

Columns and labels:
BV-2 [1] = assay: Cytotoxicity against mouse BV2 cells assessed as reduction in cell viability at 1 to 100 uM after 24 hrs by MTT assay; assay type: cell-based; conditions: bv-2, 24 h
Method in brief: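 BV-2 viability was read by MTT at 1, 10, 30 and 100 μM in parallel with the NO-release test, to exclude NO drops caused by lost viability.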

BV-2 [2] = assay: Antineuroinflammatory activity in mouse BV2 cells assessed as inhibition of LPS-induced nitric oxide production measured after 24 hrs by Griess assay; assay type: functional, cell-based; conditions: BV-2, 24 h
Method in brief: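 BV-2 microglia; minocycline served as the positive control, and IC50 values were reported.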

SMILES	Activity (BV-2 [1])	pIC50 (BV-2 [2])
CC1(C)CC[C@]2(C(=O)O)CC=C3[C@]4(C)CC[C@H]5C(C)(C)[C@@H](OC(=O)/C=C/c6ccc(O)cc6)C[C@H](O)[C@]5(C)[C@H]4CC[C@@]3(C)[C@@H]2C1	Non-Toxic	4.33
COc1c2c(cc3ccc(=O)oc13)O[C@H](c1ccc(O)c(O)c1)[C@@H](CO)O2	Non-Toxic	4.93
CC1(C)CC[C@]2(C(=O)O)CC=C3[C@]4(C)CC[C@H]5C(C)(C)C(=O)CC[C@]5(C)[C@H]4CC[C@@]3(C)[C@@H]2C1	Non-Toxic	< 4.30
O=c1ccc2cc3c(cc2o1)O[C@H](CO)[C@@H](c1ccc(O)c(O)c1)O3	Non-Toxic	5.24
O=c1ccc2cc3c(cc2o1)O[C@H](c1ccc(O)c(O)c1)[C@@H](CO)O3	Non-Toxic	4.86
CN(C)c1ccc(O)c2c1C[C@H]1C[C@H]3[C@H](N(C)C)C(O)=C(C(N)=O)C(=O)[C@@]3(O)C(O)=C1C2=O [MINOCYCLINE]		5.31
CC1(C)CC[C@]2(C(=O)O)CC=C3[C@]4(C)CC[C@H]5C(C)(C)[C@@H](O)CC(=O)[C@]5(C)[C@H]4CC[C@@]3(C)[C@@H]2C1	Non-Toxic	< 4.30
CC1(C)CC[C@]2(C(=O)O)CC=C3[C@]4(C)CC[C@H]5C(C)(C)[C@@H](O)CC[C@]5(C)[C@H]4CC[C@@]3(C)[C@@H]2C1 [ALEURITOLIC ACID]	Non-Toxic	< 4.30
CC(=O)O[C@H]1CC(=O)[C@]2(C)[C@H]3CC[C@]4(C)C(=CC[C@@]5(C(=O)O)CCC(C)(C)C[C@H]54)[C@]3(C)CC[C@H]2C1(C)C	Non-Toxic	< 4.30
COc1cc(/C=C/C(=O)O[C@H]2CC(=O)[C@]3(C)[C@H]4CC[C@]5(C)C(=CC[C@@]6(C(=O)O)CCC(C)(C)C[C@H]65)[C@]4(C)CC[C@H]3C2(C)C)ccc1O	Non-Toxic	4.82
O=c1ccc2cc3c(cc2o1)O[C@@H](CO)[C@H](c1ccc(O)c(O)c1)O3	Non-Toxic	< 4.30
CC(=O)O[C@H]1C[C@H](O)[C@]2(C)[C@H]3CC[C@]4(C)C(=CC[C@@]5(C(=O)O)CCC(C)(C)C[C@H]54)[C@]3(C)CC[C@H]2C1(C)C	Non-Toxic	< 4.30
CC1(C)CC[C@]2(C(=O)O)CC=C3[C@]4(C)CC[C@H]5C(C)(C)[C@@H](OC(=O)/C=C/c6ccc(O)cc6)CC(=O)[C@]5(C)[C@H]4CC[C@@]3(C)[C@@H]2C1	Non-Toxic	4.85
CC(=O)O[C@H]1CC[C@]2(C)[C@H]3CC[C@]4(C)C(=CC[C@@]5(C(=O)O)CCC(C)(C)C[C@H]54)[C@]3(C)CC[C@H]2C1(C)C [ACETYL ALEURITOLIC ACID]	Non-Toxic	< 4.30
COc1c2c(cc3ccc(=O)oc13)O[C@@H](c1ccc(O)c(O)c1)[C@H](CO)O2	Non-Toxic	5.38
CC1(COC(=O)/C=C/c2ccc(O)cc2)CC[C@]2(C(=O)O)CC=C3[C@]4(C)CC[C@H]5C(C)(C)C(=O)C=C[C@]5(C)[C@H]4CC[C@@]3(C)[C@@H]2C1 (stereo not given in full)	Non-Toxic	5.57
O=c1ccc2cc3c(cc2o1)O[C@@H](c1ccc(O)c(O)c1)[C@H](CO)O3	Non-Toxic	5.14
CC1(COC(=O)/C=C\c2ccc(O)cc2)CC[C@]2(C(=O)O)CC=C3[C@]4(C)CC[C@H]5C(C)(C)C(=O)C=C[C@]5(C)[C@H]4CC[C@@]3(C)[C@@H]2C1 (stereo not given in full)	Non-Toxic	5.77
